Source: PubChem BioAssay (Johns Hopkins Ion Channel Center)
RGS4 block: human RGS4 inhibition | P49798 | HEK293 M3R/RGS4 inducible, Fluo-4 calcium flux; active compounds read high; triggered by carbachol at its EC20 | B-score at 10 µM | actives 0.45% (n = 310,000) | AID 463165;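 active = B-score, a plate-corrected calcium signal, over three deviations above library mean, with baseline fluorescence within five deviations of library mean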;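 note: RGS4 expression induced by doxycycline in cells with stable M3 receptor; B-score is computed from the integrated fluorescence ratio over baseline after carbachol; higher B-score means a larger calcium signal and so more RGS4 inhibition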
Target sequence (P49798 whole entry, looked up): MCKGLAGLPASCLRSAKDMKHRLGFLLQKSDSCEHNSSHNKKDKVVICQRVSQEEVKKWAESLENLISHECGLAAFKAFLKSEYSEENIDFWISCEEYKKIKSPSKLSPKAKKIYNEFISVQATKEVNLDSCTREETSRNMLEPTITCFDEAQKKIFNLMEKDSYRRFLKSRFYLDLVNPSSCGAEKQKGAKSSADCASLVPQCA
MrgX1 PAM: allosterically activates human MrgX1 receptor signaling | MrgX1-HEK293, Fluo-4 calcium flux, FDSS; active compounds read high | B-score at 10 µM | actives 0.63% (n = 310,000) | AID 588675;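 active = plate-corrected calcium response at least 3 library SD above typical, normal starting fluorescence, not activating the receptor alone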;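 note: compound read alongside a low EC10 to EC30 dose of BAM8-22 agonist; peak minus trough fluorescence over baseline measured at the second addition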
Target sequence (Q96LB2 whole entry, looked up): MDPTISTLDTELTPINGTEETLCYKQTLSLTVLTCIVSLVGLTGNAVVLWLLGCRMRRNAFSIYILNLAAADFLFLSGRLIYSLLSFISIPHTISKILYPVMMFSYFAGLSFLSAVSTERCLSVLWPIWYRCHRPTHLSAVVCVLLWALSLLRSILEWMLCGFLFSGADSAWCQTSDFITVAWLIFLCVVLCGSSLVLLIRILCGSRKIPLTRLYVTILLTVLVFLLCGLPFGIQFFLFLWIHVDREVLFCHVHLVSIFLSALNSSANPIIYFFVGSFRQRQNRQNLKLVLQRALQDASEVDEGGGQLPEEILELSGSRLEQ
RGS4 act: RGS4 potentiation or activation. HEK293 M3R/inducible RGS4, carbachol calcium flux Fluo4; active compounds read low. B-score at 10 µM. actives 0.92% (n = 310,000). AID 463111;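 active = B-score of the integrated calcium signal more than 4 SD below the library mean, with starting fluorescence not abnormally high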;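 note: negative B-score means reduced calcium response which marks RGS4 activation or potentiation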
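Reagent: ECmax carbachol challenge; Test system: M3R-expressing HEK293 line, RGS4 induced by doxycycline; Schedule: overnight RGS4 induction, 30 min dye load 37 °C, 20 min compound RT; Detection: calcium dye Fluo4 fluorescence; Read-out: Agonist-evoked peak-minus-minimum fluorescence over baseline, integrated ratio, B score.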
MrgX1 antag: antagonists of human MrgX1 receptor; Q96LB2; MRGX1-HEK293 calcium flux, Fluo-4, BAM8-22 antagonism; active compounds read low; B-score at 10 µM; actives 1.3% (n = 310,000); AID 588676;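 active = calcium-response B-score plate-corrected more than 3 library SD below zero, starting fluorescence within 5 deviations, no agonist response on first addition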;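 note: peak minus trough fluorescence over baseline after final BAM8-22 challenge near maximal dose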
MrgX1 ag: activates human MrgX1 receptor signaling; MrgX1-HEK293 cells, Fluo-4 calcium fluorescence, agonist mode; active compounds read high; B-score at 10 µM; actives 0.44% (n = 310,000); AID 588627;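 active = calcium response B-score plate-corrected fluorescence ratio at least 3 library SD, with starting fluorescence B-score inside 5 SD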
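Test system: HEK293 cells stably expressing human MrgX1 receptor; Input: fifteen thousand cells per well; Dosing: compound delivered in addition one of three; Schedule: overnight seeding, then 1 h dark dye loading; Technique: Fluo-4 NW calcium fluorescence; Measure: B-scored fluorescence response ratio; Controls: positive and negative controls per plate.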
MrgX1 antag conf: reconfirmed antagonist of human MrgX1 receptor signaling; actives 19% (n = 2,300); remaining BAM8-22 calcium response % of control (active compounds read low), % at 10 µM; MrgX1-HEK293, BAM8-22 calcium flux, Fluo-4; active compounds read low; shares compounds with MrgX1 antag; AID 602420;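 active = remaining agonist calcium response no higher than 100% minus 3 SD of agonist-only control wells, with starting fluorescence near control levels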;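 note: agonist BAM8-22 given at a near maximal EC90 to ECmax level; peak minus minimum fluorescence divided by baseline after agonist addition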
HEK293 Ca flux: MrgX1 antagonist counter-screen hit in parental HEK293 cells; Fluo-4 calcium fluorescence, FDSS; AID 624111; shares compounds with MrgX1 antag; actives 2% (n = 4,000); fluorescence ratio F(max-min)/F0 at 10 µM;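 active = duplicate-averaged calcium fluorescence ratio at least three times the standard deviation of buffer wells, a nonspecific response in parental cells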
HEK293 Ca counter: counter-screen for MrgX1 allosteric activators: effect in parental HEK293 cells; shares compounds with MrgX1 antag; parental HEK293 calcium flux, Fluo-4 fluorescence ratio; active compounds read high; fluorescence ratio F(max-min)/F0 at 10 µM; actives 0.4% (n = 4,000); AID 624114;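 active = calcium fluorescence ratio, averaged over duplicates, at least 3 SD of the buffer-well ratio, meaning a nonspecific response in receptor-free cells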;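 note: untransfected parental HEK293 lacking MrgX1 used as counterscreen for MrgX1 allosteric activators; fluorescence change taken during the second addition on a kinetic imager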
HEK293 Ca cntr2: activity in parental HEK293 cells lacking MrgX1 receptor; fluorescence ratio F(max-min)/F0 at 10 µM; AID 624115; shares compounds with MrgX1 antag; Fluo-4 calcium fluorescence (FDSS); active compounds read high; actives 8.7% (n = 4,000);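 active = calcium fluorescence ratio at least three times the spread of buffer wells, meaning a non-specific response in parental cells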
* = called active by the depositor; i = inactive; x = not tested or not shown. An excerpt weighted towards active compounds, which were near 3.5% of everything screened.

SMILES	RGS4 block	MrgX1 PAM	RGS4 act	MrgX1 antag	MrgX1 ag	MrgX1 antag conf	HEK293 Ca flux	HEK293 Ca counter	HEK293 Ca cntr2
O=C(CNC(=O)c1cccs1)N/N=C/c1c[nH]c2ccccc12	i	i	i	i	i	x	x	x	x
CCOC(=O)Cc1csc(NC(=O)Nc2cccc(Cl)c2)n1	i	i	i	-7.4*	i	i	i	i	i
CC1(C)CC(NCc2ccncc2)CC(C)(C)N1	i	i	i	-9.66*	i	85.6%*	i	i	i
Cc1nc2c3ccccc3n(Cc3ccccc3F)c2s1	i	i	i	i	i	x	x	x	x
O=[N+]([O-])c1cccc(-c2n[nH]c(=S)n2Cc2ccccc2)c1	i	i	i	-17.2*	i	i	i	i	i
CN1CCN(C(=S)Nc2cccc(Cl)c2)CC1	i	i	i	-4.91*	i	i	i	i	i
CN(C)c1ccc(N2C(=NC(=O)c3ccccc3)SC3CS(=O)(=O)CC32)cc1 (stereo not given)	i	i	i	i	i	x	x	x	x
CCCC1(C)NC(=O)c2ccccc2O1 (stereo not given)	i	i	i	-4.92*	i	i	i	i	i
Cc1nn(C)c(C)c1NS(=O)(=O)c1cccc(Br)c1	i	i	i	-4.71*	i	i	i	i	i
Cc1csc(Sc2nc3c(c(=O)[nH]c(=O)n3C)n2Cc2ccccc2Cl)n1	i	i	i	-8.75*	i	i	i	i	i
CC(=O)Oc1c(S(=O)(=O)c2ccc(C)cc2)c(C)nn1C(C)(C)C	i	i	i	i	i	x	x	x	x
O=C(NCCCc1ccncc1)C1CCC(=O)N(CCc2cccc(F)c2)C1 (stereo not given)	i	i	i	i	i	x	x	x	x
O=C(NCCN1CCOCC1)/C(=C\c1ccc(Br)cc1)NC(=O)c1cccs1	i	i	i	i	i	x	x	x	x
CC1Cc2ccccc2N1C(=O)c1ccc(N2CCCC2)c([N+](=O)[O-])c1 (stereo not given)	i	i	i	i	i	x	x	x	x
Oc1ccc(N2CCN(C(c3ccncc3)c3nnnn3C3CCCC3)CC2)cc1 (stereo not given)	i	i	i	-8.08*	i	i	i	i	i
Cc1ccc2nc(C(C)O)[nH]c2c1 (stereo not given)	i	i	i	-7.07*	i	64.2%*	i	i	i
CC1=C(C(=O)OCCc2ccccc2)C(c2ccsc2)NC(=O)N1C (stereo not given)	i	i	i	i	i	x	x	x	x
CCN(CC)c1cccc(OC(=O)c2cccnc2Cl)c1	i	i	i	i	i	x	x	x	x
Fc1ccccc1-c1n[nH]c(=S)n1CC1CCCO1 (stereo not given)	i	i	i	-6.31*	i	i	i	i	i
Cc1cccc(NC(=S)Nc2c(C)n(C)n(-c3ccccc3)c2=O)c1C	i	i	i	-18.1*	i	i	i	i	i
O=C(c1cccc(C(F)(F)F)c1)C1CCCN(C(=O)CCn2cnnn2)C1 (stereo not given)	i	i	i	i	i	x	x	x	x
CC(=O)Nc1ccc2c(c1)N(C(C)=O)c1ccccc1CC2	i	i	i	-4.69*	i	82.0%*	i	i	i
CC1CCc2[nH]c3ccc(C(=O)N4CCCC(C(F)(F)F)C4)cc3c2C1 (stereo not given)	i	i	i	-4.65*	i	i	i	i	i
NS(=O)(=O)c1cccc(NC(=O)Nc2ccc(Cl)cc2)c1	i	i	i	-6.26*	i	82.9%*	i	i	i
Cn1ccs/c1=N\S(=O)(=O)c1ccc(F)cc1	i	i	i	-5.01*	i	i	i	i	i
SMILES	RGS4 block	MrgX1 PAM	RGS4 act	MrgX1 antag	MrgX1 ag	MrgX1 antag conf	HEK293 Ca flux	HEK293 Ca counter	HEK293 Ca cntr2
CCN(CC)CCNc1nc2c(c(=O)n(C)c(=O)n2C)n1C/C=C(/C)Cl	i	i	i	-4.64*	i	i	i	i	i
Cn1cc(C=C2C(=O)OC3(CCCCC3)OC2=O)c2ccccc21	i	i	i	i	i	x	x	x	x
COCCn1c(-c2cccc([N+](=O)[O-])c2)nc2c1c(=O)[nH]c(=O)n2Cc1ccccc1	i	i	i	i	i	x	x	x	x
Cc1cccc(Cn2cccc2/C=C2/C(=N)N3C=CSC3=NC2=O)c1	i	i	i	i	i	x	x	x	x
CCOC(=O)c1ccc(NC(=S)NCCc2ccccc2F)cc1	i	i	i	-6.21*	i	66.8%*	i	i	i
O=C(Nc1cccc(F)c1)Nc1cccc(Cl)c1	i	i	i	-5.07*	i	65.2%*	i	i	i
CCCOc1ccc(OCCCCNC(C)CC)cc1 (stereo not given)	i	i	i	i	i	x	x	x	x
COc1ccc(NC(=O)c2ccc(NS(=O)(=O)c3c(C)noc3C)cc2)cc1OC	i	i	i	i	i	x	x	x	x
O=C(COC(=O)COc1ccccc1)NCCc1ccccc1	i	i	i	-5.18*	i	i	i	i	i
CCCc1nnc(-c2ccc(OC)cc2)o1	i	i	i	-5.97*	i	i	i	i	i
CCCn1c(=O)c2c(nc3n2CCCN3CCc2ccc(OC)c(OC)c2)n(C)c1=O	i	i	i	-4.76*	i	i	i	i	i
